Experimental data as given in ChEMBL document CHEMBL3779858, “Design, synthesis and Structure-activity relationship studies of new thiazole-based free fatty acid receptor 1 agonists for the treatment of type 2 diabetes” (Eur J Med Chem, 2016).
Active and inactive are the calls of the source. No cut-off for these calls is given here.

How the values were obtained:
[1] = target: T1, Free fatty acid receptor 1 (Homo sapiens, UniProt O14842); experiment: Agonist activity at human FFA1 receptor expressed in CHO cells assessed as Ca2+ influx at 100 nM by FLIPR assay; assay type: functional, cell-based
Procedure, shortened: (§1)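 Human FFA1 stably expressed in CHO cells, seeded at 15K/well and grown 16 h at 37 °C, 5% CO2. Cells loaded 1 h at 37 °C with Fluo 4-AM (2.5 µg/mL), 2.5 mmol/L probenecid and 0.1% fatty acid-free BSA. Single screening concentration as listed. Ca2+ flux read on FLIPR Tetra and expressed as % of the 10 µM γ-linolenic acid response after vehicle subtraction. Mean of three independent experiments.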

[2] = test system: Mus musculus; experiment: Antidiabetic activity in overnight fasted ICR mouse assessed as decrease in plasma glucose AUC at […], po administered 30 mins prior to glucose challenge measured after 15 to 120 mins by OGTT method; assay type: functional, organism-based
Procedure, shortened: (§2)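 Male ICR mice, 10 weeks old, 18-22 g, fasted overnight (12 h), n = 6 per group. Single oral dose in 0.5% CMC-Na vehicle (10 mL/kg), […] for the reference compound (20 mg/kg) and for the test compounds. Oral glucose load (30%, 3 g/kg) given 30 min later. Tail blood glucose measured by test strip at -30, 0, 15, 30, 45, 60 and 120 min. AUC0-2h also derived. Mean ± SEM.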

[3] = test system: Mus musculus; experiment: Antidiabetic activity in overnight fasted ICR mouse assessed as decrease in blood glucose level at […], po administered 30 mins prior to glucose challenge measured after 15 to 120 mins by OGTT method; assay type: functional, organism-based; details: 38 umol/kg; procedure, shortened: as §2
[4] = target: T1, Free fatty acid receptor 1; experiment: Agonist activity at human FFA1 receptor expressed in CHO cells assessed as Ca2+ influx by FLIPR assay; assay type: functional, cell-based
Procedure, shortened: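 Ca2+ flux assay in CHO cells stably expressing human FFA1: seeded at 15K/well and grown 16 h, then Fluo 4-AM loaded 1 h at 37 °C with probenecid and fatty acid-free BSA. Compounds tested at various concentrations. Response normalized to vehicle (0%) and 10 µM γ-linolenic acid (100%). EC50 from concentration–response fitting, mean of three determinations.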

[5] = test system: Mus musculus; experiment: Antidiabetic activity in overnight fasted po dosed ICR mouse assessed as decrease in blood glucose level administered 30 mins prior to glucose challenge measured after 15 to 120 mins by OGTT method; assay type: functional, organism-based; procedure, shortened: as §2
[6] = test system: Mus musculus; experiment: Antidiabetic activity in overnight fasted ICR mouse assessed as decrease in blood glucose level at 60 mg/kg, po administered 30 mins prior to glucose challenge measured after 60 mins by OGTT method; assay type: functional, organism-based
Procedure, shortened: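 Dose–response OGTT in male ICR mice, 10 weeks old, fasted 12 h, 5 groups of n = 6. Oral doses of 10, 30 or 60 mg/kg, or reference at 20 mg/kg, in 0.5% CMC-Na. Glucose (30%, 3 g/kg) given orally 30 min after dosing. Tail-blood glucose read by test strip at -30, 0, 15, 30, 45, 60 and 120 min. Mean ± SEM.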

[7] = test system: Mus musculus; experiment: Hepatotoxicity in ICR mouse assessed as aspartate aminotransferase levels in serum at 30 mg/kg qd administered through oral gavage for 30 days (reference value: 133.1 +/- 13.1 IU/L); assay type: toxicity, organism-based; details: in vivo, 720 h
[8] = test system: Mus musculus; experiment: Antihyperglycemic activity in overnight fasted STZ-induced type 2 dibetic C57BL/6 mouse assessed as decrease in blood glucose level at 30 mg/kg, po administered 30 mins prior to glucose challenge measured after 15 to 120 mins by OGTT method; assay type: functional, organism-based
Procedure, shortened: (§3)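 Male C57BL/6 mice fed a 45%-fat diet for 4 weeks, given STZ i.p. (80 mg/kg), then high-fat diet for 4 more weeks. Fasting glucose of 11.1 mmol/L or higher taken as diabetic. After a 12 h fast, n = 6 per group, with a normal-mouse control group. Oral dose in 0.5% CMC-Na, then oral glucose (20%, 2 g/kg) 30 min later. Strip glucose at -30 to 120 min.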

[9] = test system: Mus musculus; experiment: Hepatotoxicity in ICR mouse assessed as alanine aminotransferase levels in serum at 30 mg/kg qd administered through oral gavage for 30 days (reference value: 35 +/- 4.3 IU/L); assay type: toxicity, organism-based; details: in vivo, 720 h
[10] = test system: Mus musculus; experiment: Toxicity in overnight fasted ICR mouse assessed as hypoglycemic effect at 60 mg/kg, po after 30 to 120 mins […]; assay type: organism-based; details: in vivo
Procedure, shortened: (§4)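 Fasting hypoglycemia test without a glucose load: male ICR mice, 10 weeks old, fasted overnight, 3 groups of n = 6. Single oral dose of 60 mg/kg test compound, 15 mg/kg glibenclamide or 0.5% CMC-Na vehicle. Tail-vein blood glucose measured by test strip at 0, 30, 60, 90, 120 and 180 min. Mean ± SEM.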

[11] = test system: Mus musculus; experiment: Hepatotoxicity in ICR mouse assessed as total bilirubin levels in serum at 30 mg/kg qd administered through oral gavage for 30 days (reference value: 4.1 +/- 0.4 IU/L); assay type: toxicity, organism-based; details: in vivo, 720 h
[12] = target: T1, Free fatty acid receptor 1; experiment: Agonist activity at human FFA1 receptor expressed in CHO cells assessed as Ca2+ influx at 300 nM by FLIPR assay; assay type: functional, cell-based; procedure, shortened: as §1
[13] = test system: Mus musculus; experiment: Antidiabetic activity in overnight fasted ICR mouse assessed as decrease in blood glucose level at 20 mg/kg, po administered 30 mins prior to glucose challenge measured after 15 to 120 mins by OGTT method; assay type: functional, organism-based; procedure, shortened: as §2
[14] = test system: Mus musculus; experiment: Hepatotoxicity in ICR mouse assessed as alanine aminotransferase levels in serum at 20 mg/kg qd administered through oral gavage for 30 days (reference value: 35 +/- 4.3 IU/L); assay type: toxicity, organism-based; details: in vivo, 720 h
[15] = test system: Mus musculus; experiment: Antihyperglycemic activity in overnight fasted STZ-induced type 2 dibetic C57BL/6 mouse assessed as decrease in blood glucose level at 20 mg/kg, po administered 30 mins prior to glucose challenge measured after 15 to 120 mins by OGTT method; assay type: functional, organism-based; procedure, shortened: as §3
[16] = test system: Mus musculus; experiment: Hepatotoxicity in ICR mouse assessed as total bilirubin levels in serum at 20 mg/kg qd administered through oral gavage for 30 days (reference value: 4.1 +/- 0.4 IU/L); assay type: toxicity, organism-based; details: in vivo, 720 h
[17] = test system: Mus musculus; experiment: Hepatotoxicity in ICR mouse assessed as aspartate aminotransferase levels in serum at 20 mg/kg qd administered through oral gavage for 30 days (reference value: 133.1 +/- 13.1 IU/L); assay type: toxicity, organism-based; details: in vivo, 720 h
[18] = test system: Mus musculus; experiment: Toxicity in overnight fasted ICR mouse assessed as hypoglycemic effect at 15 mg/kg, po after 30 to 120 mins […]; assay type: organism-based; details: in vivo; procedure, shortened: as §4

T1 sequence (O14842 whole entry): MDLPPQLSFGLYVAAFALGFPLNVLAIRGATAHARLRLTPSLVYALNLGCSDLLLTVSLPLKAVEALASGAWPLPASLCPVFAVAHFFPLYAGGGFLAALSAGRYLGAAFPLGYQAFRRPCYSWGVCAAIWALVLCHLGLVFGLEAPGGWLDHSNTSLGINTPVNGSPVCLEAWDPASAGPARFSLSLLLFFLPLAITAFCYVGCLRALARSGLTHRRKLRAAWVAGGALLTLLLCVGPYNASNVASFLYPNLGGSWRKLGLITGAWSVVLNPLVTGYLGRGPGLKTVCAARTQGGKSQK

SMILES | Activity [1] [%] | Activity [12] [%] | also measured
Cc1nc(-c2ccc(Cl)s2)sc1COc1ccc2c(c1)OCC2CC(=O)O (stereo not drawn) | 8.34 |  | 
Cc1ccc(-c2nc(C)c(COc3ccc4c(c3)OCC4CC(=O)O)s2)cc1 (stereo not drawn) | 54.9 |  | Activity [2]: Active; Activity [3]: Active; EC50 [4]: 73.5 nM
Cc1nc(-c2ccc(F)cc2)sc1COc1ccc2c(c1)OCC2CC(=O)O (stereo not drawn) | 61.6 |  | Activity [2]: Active; Activity [5]: Dose-dependent effect; Activity [3]: Active; Activity [6]: Active; Activity [7]: 141.8 IU/L; Activity [8]: Active; Activity [9]: 37.5 IU/L; Activity [10]: Non-toxic; Activity [11]: 4 IU/L; EC50 [4]: 48.7 nM
O=C(O)CC1COc2cc(OCc3cn(-c4ccccc4)nn3)ccc21 (stereo not drawn) |  | 0.89 | 
O=C(O)CC1COc2cc(OCc3nc(-c4ccccc4)cs3)ccc21 (stereo not drawn) | 0.16 | 0.23 | 
Cc1nc(-c2ccccc2Cl)sc1COc1ccc2c(c1)OCC2CC(=O)O (stereo not drawn) | 12.4 |  | 
Cc1nc(-c2ccccc2)sc1COc1ccc2c(c1)OCC2CC(=O)O (stereo not drawn) | 54.8 | 67.4 | Activity [3]: Active
Cc1nc(-c2ccccc2C(F)(F)F)sc1COc1ccc2c(c1)OCC2CC(=O)O (stereo not drawn) | 7.76 |  | 
Cc1nc(-c2ccccc2)oc1COc1ccc2c(c1)OCC2CC(=O)O (stereo not drawn) | 7.15 | 21.2 | 
O=C(O)CC1COc2cc(OCc3ncc(-c4ccccc4)s3)ccc21 (stereo not drawn) | 5.26 | 19.8 | 
Cc1nc(-c2cccc(Cl)c2)sc1COc1ccc2c(c1)OCC2CC(=O)O (stereo not drawn) | 43 |  | EC50 [4]: 138 nM
Cc1nc(-c2cccs2)sc1COc1ccc2c(c1)OCC2CC(=O)O (stereo not drawn) | 35.1 |  | 
O=C(O)CC1COc2cc(OCc3csc(-c4ccccc4)n3)ccc21 (stereo not drawn) | 0.15 | 5.67 | 
Cc1ccccc1-c1nc(C)c(COc2ccc3c(c2)OCC3CC(=O)O)s1 (stereo not drawn) | 10.7 |  | 
COc1cc(-c2nc(C)c(COc3ccc4c(c3)OCC4CC(=O)O)s2)cc(OC)c1OC (stereo not drawn) | 7.47 |  | 
Cc1nc(-c2cccc3ccccc23)sc1COc1ccc2c(c1)OCC2CC(=O)O (stereo not drawn) | 8.53 |  | 
O=C(O)CC1COc2cc(OCc3ncc(-c4ccccc4)o3)ccc21 (stereo not drawn) | 2.34 | 10.2 | 

SMILES | Activity [1] [%] | Activity [12] [%] | also measured
O=C(O)CC1COc2cc(OCc3nnc(-c4ccccc4)s3)ccc21 (stereo not drawn) | 3.36 | 13.7 | 
Cc1nc(-c2ccsc2)sc1COc1ccc2c(c1)OCC2CC(=O)O (stereo not drawn) | 56.5 |  | Activity [3]: Active; EC50 [4]: 68.5 nM
COc1ccc(-c2nc(C)c(COc3ccc4c(c3)OCC4CC(=O)O)s2)cc1 (stereo not drawn) | 46.8 |  | EC50 [4]: 123 nM
Cc1cccc(-c2nc(C)c(COc3ccc4c(c3)OCC4CC(=O)O)s2)c1 (stereo not drawn) | 47.2 |  | EC50 [4]: 119 nM
Cc1nc(-c2cc3ccccc3o2)sc1COc1ccc2c(c1)OCC2CC(=O)O (stereo not drawn) | 14.8 |  | 
Cc1cc(OCCCS(C)(=O)=O)cc(C)c1-c1cccc(COc2ccc3c(c2)OC[C@H]3CC(=O)O)c1 [FASIGLIFAM] |  |  | Activity [13]: Active; Activity [14]: 48.3 IU/L; Activity [15]: Active; Activity [16]: 4 IU/L; Activity [17]: 181.1 IU/L
Cc1nc(-c2ccccc2F)sc1COc1ccc2c(c1)OCC2CC(=O)O (stereo not drawn) | 25.8 |  | 
O=C(O)CC1COc2cc(OCc3cc(-c4ccccc4)on3)ccc21 (stereo not drawn) | 0.84 | 1.67 | 
COc1ccc(Cl)cc1C(=O)NCCc1ccc(S(=O)(=O)NC(=O)NC2CCCCC2)cc1 [GLYBURIDE] |  |  | Activity [18]: Toxic
O=C(O)CC1COc2cc(OCc3nnc(-c4ccccc4)o3)ccc21 (stereo not drawn) | 1.54 | 6.31 | 
COc1cc(OC)cc(-c2nc(C)c(COc3ccc4c(c3)OCC4CC(=O)O)s2)c1 (stereo not drawn) | 17.5 |  | 
Cc1nc(-c2cccc(C(F)(F)F)c2)sc1COc1ccc2c(c1)OCC2CC(=O)O (stereo not drawn) | 35.7 |  | 
Cc1nc(-c2ccc(C(F)(F)F)cc2)sc1COc1ccc2c(c1)OCC2CC(=O)O (stereo not drawn) | 50.4 |  | EC50 [4]: 96.7 nM
Cc1nc(-c2ccc(Cl)cc2)sc1COc1ccc2c(c1)OCC2CC(=O)O (stereo not drawn) | 53.4 |  | Activity [2]: Active; Activity [3]: Active; EC50 [4]: 85.6 nM
Cc1nc(-c2cccc(F)c2)sc1COc1ccc2c(c1)OCC2CC(=O)O (stereo not drawn) | 56.9 |  | Activity [2]: Active; Activity [3]: Active; EC50 [4]: 64.8 nM
Cc1cc(COc2ccc3c(c2)OCC3CC(=O)O)nn1-c1ccccc1 (stereo not drawn) | 0.98 | 1.23 | 
